From ChEMBL document CHEMBL2146396, “Design, synthesis and evaluation of novel metalloproteinase inhibitors based on L-tyrosine scaffold” (Bioorg Med Chem, 2012)

Columns and labels:
Histone deacetylase 8 = molecular target: T1, Histone deacetylase 8 (Homo sapiens, UniProt Q9BY41); assay: Inhibition of HDAC8 after 45 mins by microplate fluorometric analysis
T1 sequence (Q9BY41 whole entry): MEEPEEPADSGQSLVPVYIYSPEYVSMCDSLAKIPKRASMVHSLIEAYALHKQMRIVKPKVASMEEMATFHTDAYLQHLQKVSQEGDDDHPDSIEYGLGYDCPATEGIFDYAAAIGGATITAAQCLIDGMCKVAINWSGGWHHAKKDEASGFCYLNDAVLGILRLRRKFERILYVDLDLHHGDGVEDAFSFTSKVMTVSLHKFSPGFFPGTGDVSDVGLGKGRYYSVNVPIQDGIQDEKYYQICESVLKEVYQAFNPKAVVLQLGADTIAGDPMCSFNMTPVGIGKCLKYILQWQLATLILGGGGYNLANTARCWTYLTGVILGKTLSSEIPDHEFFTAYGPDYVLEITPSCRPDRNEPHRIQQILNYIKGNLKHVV

[1] = molecular target: 72 kDa type IV collagenase (Homo sapiens, UniProt P08253); assay: Inhibition of MMP2 using BML-P125-9090 as substrate after 30 mins by microplate reader analysis
Chain of 72 kDa type IV collagenase (P08253 whole entry): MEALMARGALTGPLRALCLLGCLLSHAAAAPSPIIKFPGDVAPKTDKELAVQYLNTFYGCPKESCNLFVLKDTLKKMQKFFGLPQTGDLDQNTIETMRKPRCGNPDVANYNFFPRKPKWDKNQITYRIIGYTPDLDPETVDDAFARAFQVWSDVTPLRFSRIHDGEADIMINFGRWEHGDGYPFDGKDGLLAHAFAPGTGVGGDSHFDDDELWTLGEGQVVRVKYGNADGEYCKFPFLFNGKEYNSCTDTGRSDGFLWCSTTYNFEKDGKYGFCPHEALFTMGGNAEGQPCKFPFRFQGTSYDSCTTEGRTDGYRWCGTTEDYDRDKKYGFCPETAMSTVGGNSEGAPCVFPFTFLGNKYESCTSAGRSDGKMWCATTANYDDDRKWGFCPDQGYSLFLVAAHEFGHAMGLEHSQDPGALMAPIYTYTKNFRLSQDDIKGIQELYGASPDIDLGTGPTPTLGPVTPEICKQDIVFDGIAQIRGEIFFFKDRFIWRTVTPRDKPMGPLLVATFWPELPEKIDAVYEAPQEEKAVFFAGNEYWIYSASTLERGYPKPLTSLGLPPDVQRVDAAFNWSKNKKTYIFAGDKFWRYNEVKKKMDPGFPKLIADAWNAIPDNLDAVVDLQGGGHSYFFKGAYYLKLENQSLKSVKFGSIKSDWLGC
Outline: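 Colorimetric kit assay. Enzyme and inhibitor were preincubated 30 min at 37 °C in assay buffer equilibrated to 37 °C. Substrate was then added to start the reaction. A412 was read continuously at 1 min intervals for 10 min. IC50 was derived from the readings.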

IC50 (Histone deacetylase 8)	IC50 [1]	Structure (SMILES)
> 1000 µM	67.5 µM	COC(=O)[C@H](Cc1ccc(OCc2ccccc2)cc1)NC(=O)c1ccccc1
> 1000 µM	2.4 µM	COC(=O)[C@H](Cc1ccc(OCCc2ccccc2)cc1)NS(C)(=O)=O
> 1000 µM	10.7 µM	COC(=O)[C@H](Cc1ccc(OCc2ccccc2)cc1)NS(=O)(=O)c1ccc(C)cc1
> 1000 µM	83.7 µM	COC(=O)[C@H](Cc1ccc(OCc2ccccc2)cc1)NC(=O)c1ccc(C)cc1
> 1000 µM	0.27 µM	Cc1ccc(S(=O)(=O)N[C@@H](Cc2ccc(OCCc3ccccc3)cc2)C(=O)O)cc1
52.5 µM	3.9 µM	Cc1ccc(C(=O)N[C@@H](Cc2ccc(OCCc3ccccc3)cc2)C(=O)NO)cc1
121 µM	0.75 µM	CC(=O)N[C@@H](Cc1ccc(OCCc2ccccc2)cc1)C(=O)O
> 1000 µM	8.1 µM	Cc1ccc(C(=O)N[C@@H](Cc2ccc(OCc3ccccc3)cc2)C(=O)O)cc1
> 1000 µM	85.5 µM	COC(=O)[C@H](Cc1ccc(OCCc2ccccc2)cc1)NC(=O)c1ccc(C)cc1
9.3 µM	1.7 µM	O=C(N[C@@H](Cc1ccc(OCc2ccccc2)cc1)C(=O)NO)c1ccccc1
505 µM	2.5 µM	Cc1ccc(S(=O)(=O)N[C@@H](Cc2ccc(OCc3ccccc3)cc2)C(=O)O)cc1
253 µM	7.6 µM	O=C(N[C@@H](Cc1ccc(OCCc2ccccc2)cc1)C(=O)O)c1ccccc1
5.8 µM	0.037 µM	CC(=O)N[C@@H](Cc1ccc(OCc2ccccc2)cc1)C(=O)NO
962 µM	6.3 µM	COC(=O)[C@H](Cc1ccc(OCCc2ccccc2)cc1)NS(=O)(=O)c1ccc(C)cc1
27.8 µM	0.9 µM	O=C(N[C@@H](Cc1ccc(OCCc2ccccc2)cc1)C(=O)NO)c1ccccc1
872 µM	27.6 µM	COC(=O)[C@H](Cc1ccc(OCc2ccccc2)cc1)NC(C)=O

IC50 (Histone deacetylase 8)	IC50 [1]	Structure (SMILES)
9.5 µM	0.029 µM	CS(=O)(=O)N[C@@H](Cc1ccc(OCCc2ccccc2)cc1)C(=O)NO
825 µM	12.5 µM	COC(=O)[C@H](Cc1ccc(OCCc2ccccc2)cc1)NC(C)=O
14.4 µM	0.013 µM	CC(=O)N[C@@H](Cc1ccc(OCCc2ccccc2)cc1)C(=O)NO
3.6 µM	0.067 µM	CS(=O)(=O)N[C@@H](Cc1ccc(OCc2ccccc2)cc1)C(=O)NO
754 µM	17.8 µM	COC(=O)[C@H](Cc1ccc(OCc2ccccc2)cc1)NS(C)(=O)=O
111 µM	9.8 µM	O=C(N[C@@H](Cc1ccc(OCc2ccccc2)cc1)C(=O)O)c1ccccc1
42.4 µM	0.025 µM	Cc1ccc(S(=O)(=O)N[C@@H](Cc2ccc(OCc3ccccc3)cc2)C(=O)NO)cc1
102 µM	0.12 µM	CS(=O)(=O)N[C@@H](Cc1ccc(OCCc2ccccc2)cc1)C(=O)O
> 1000 µM	74.6 µM	COC(=O)[C@H](Cc1ccc(OCCc2ccccc2)cc1)NC(=O)c1ccccc1
386 µM	4.5 µM	Cc1ccc(C(=O)N[C@@H](Cc2ccc(OCCc3ccccc3)cc2)C(=O)O)cc1
47.2 µM	1.4 µM	CS(=O)(=O)N[C@@H](Cc1ccc(OCc2ccccc2)cc1)C(=O)O
36.9 µM	3 µM	CC(=O)N[C@@H](Cc1ccc(OCc2ccccc2)cc1)C(=O)O
–	0.014 µM	COc1ccc(S(=O)(=O)N(CC(=O)NO)CC(C)C)cc1
30.7 µM	0.46 µM	Cc1ccc(C(=O)N[C@@H](Cc2ccc(OCc3ccccc3)cc2)C(=O)NO)cc1
82.5 µM	0.017 µM	Cc1ccc(S(=O)(=O)N[C@@H](Cc2ccc(OCCc3ccccc3)cc2)C(=O)NO)cc1
